Laboratory results from ChEMBL document CHEMBL1121659 (J Med Chem, 1981).

How the values were obtained:
[1] = Compound at the dose 10 mg/kg administered intraperitoneally was evaluated for the excretion rate in rats in 7 days through urine; type: ADME, organism-based; design: dose 10 mg/kg, route intraperitoneal; details: rat, ip, read-out: Excretion
Summary of the method: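 Male Wistar rats (150–330 g) in individual metabolic cages received [14C] compound 10 mg/kg ip in propylene glycol (5 mL/kg), n=4. Urine and feces were collected for 7 days. Urine was diluted with EtOH and counted directly. Fecal EtOH homogenates were dried, combusted and counted as trapped 14CO2.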

[2] = Compound was evaluated for the cumulative excretion rate in rats at the dose 10 mg/kg, intraperitoneally for 18 days through urine; type: ADME, organism-based; design: dose 10 mg/kg, route intraperitoneal; details: rat, ip, read-out: Excretion
Summary of the method: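 Four male Wistar rats were dosed with [14C] compound at 10 mg/kg ip in propylene glycol (5 mL/kg). Urine and feces were collected at 3-day intervals for 18 days. Fecal EtOH homogenates were combusted and counted. Daily fecal rate for the 0–3 day interval was corrected for gastrointestinal transit time (about 18 h).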

[3] = Compound was evaluated for the in rats after the dose of 5 mg/kg intravenously, at the dose 4 hour biliary excretion; type: ADME, organism-based; design: dose 5 mg/kg, route intravenous; details: rat, bile, iv, read-out: Excretion
Summary of the method: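 Three male rats with jugular cannulae, body temperature held at 37–38 °C, received [14C] compound 5 mg/kg by 3–5 min infusion in propylene glycol–ethanol–0.1 N NaOH (4:1:5, 1 mL/kg). Bile was collected in two 30-min periods, then hourly up to 4 h, and counted. Bile volume was also determined.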

[4] = system: Rattus norvegicus; experiment: excretion rate in rats after the dose of 5 mg/kg intravenously, at the dose 4 hour Rate of biliary excretion; 0.06-0.15%/h; type: ADME, organism-based, Bile; design: dose 5 mg/kg, route intravenous; details: in vivo, iv
[5] = Compound was evaluated for the average apparent volume of distribution when administered through intravenous route; type: ADME, organism-based; details: in vivo, read-out: Vd app
Summary of the method: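 Male Wistar rats under pentobarbital (25 mg/kg ip) received [14C] compound 5 mg/kg iv in propylene glycol–0.1 N NaOH (1:1). Dosing was by jugular infusion, or by tail vein for later time points.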

[6] = Compound was evaluated for the Brain levels at 24 h in the Swiss webster mouse when administered at the […]; type: ADME, organism-based; details: read-out: Plasma level
Summary of the method: (§1)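 Swiss Webster mice (20–30 g) received [14C] compound 10 mg/kg ip. Four animals were killed at each of 12, 18, 24, 36, 48 and 72 h. Radioactivity was measured in plasma and brain, and the plasma elimination half-life was derived from these levels.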

[7] = Compound was evaluated for the plasma level at 18 hr in the Swiss webster mouse when administered at the […]; type: ADME; details: read-out: Plasma level; summary of the method: as §1
[8] = Compound was evaluated for the biological half life in rats after a dose of 5 mg/kg given intraperitoneal route; type: ADME, organism-based; design: dose 5 mg/kg, route intraperitoneal; details: rat, in vivo, ip
Summary of the method: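 Male Wistar rats were given [14C] compound 5 mg/kg ip in propylene glycol (2 mL/kg). Blood was taken by cardiac puncture under ether at 1, 2, 3, 5 and 7 days, six rats per time point. Plasma 14C was counted to give the β-phase elimination half-life and plasma levels.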

[9] = Compound was evaluated for the toxicity in mouse on 7 th day when administered through Oral route; type: organism-based; details: in vivo
Summary of the method: (§2)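 Male Swiss Webster mice (20–40 g) dosed in propylene glycol (10–20 mL/kg), ip at 10, 20, 50, 100 and 200 mg/kg or po at 100 and 200 mg/kg. Ten mice per dose level, observed for toxicity for 1 week. LD50 taken at 7 days.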

[10] = Compound was evaluated for the toxicity in mouse on 7 th day when administered through intraperitoneal route; type: organism-based; details: in vivo, ip; summary of the method: as §2
[11] = system: Mus musculus; experiment: Time to first twitch in intravenous pentylenetetrazole test in mice at 100 mg/kg for 96 hr time of test; type: functional
Summary of the method: (§3)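 Carworth Farm No. 1 mice (average 20 g) were dosed ip. At set times afterwards, 0.5% pentylenetetrazol in heparinized saline was infused into the tail vein at 0.34 mL/min. Time to first twitch was recorded in individual mice, with observation to 240 s.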

[12] = system: Mus musculus; experiment: Time to first twitch in intravenous pentylenetetrazole test in mice at 1000 mg/kg for 24 hr time of test; type: functional; summary of the method: as §3
[13] = system: Mus musculus; experiment: Time to first twitch in intravenous pentylenetetrazole test in mice at 150 mg/kg for 30 hr time of test; type: functional; summary of the method: as §3
[14] = system: Mus musculus; experiment: Time to first twitch in intravenous pentylenetetrazole test in mice at 150 mg/kg for 48 hr time of test; type: functional; summary of the method: as §3
[15] = system: Mus musculus; experiment: Time to first twitch in intravenous pentylenetetrazole test in mice at 150 mg/kg for 72 h time of test; type: functional; summary of the method: as §3
[16] = system: Mus musculus; experiment: Time to first twitch in intravenous pentylenetetrazole test in mice at 150 mg/kg for 96 hr time of test; type: functional; summary of the method: as §3
[17] = system: Mus musculus; experiment: Time to first twitch in intravenous pentylenetetrazole test in mice at 200 mg/kg for 30 h time of test; type: functional; summary of the method: as §3
[18] = system: Mus musculus; experiment: Time to first twitch in intravenous pentylenetetrazole test in mice at 200 mg/kg for 48 hr time of test; type: functional; summary of the method: as §3
[19] = system: Mus musculus; experiment: Time to first twitch in intravenous pentylenetetrazole test in mice at 200 mg/kg for 72 hr time of test; type: functional; summary of the method: as §3
[20] = system: Mus musculus; experiment: Time to first twitch in intravenous pentylenetetrazole test in mice at 200 mg/kg for 96 hr time of test; type: functional; summary of the method: as §3
[21] = system: Mus musculus; experiment: Time to first twitch in intravenous pentylenetetrazole test in mice at 300 mg/kg for 30 hr time of test; type: functional; summary of the method: as §3
[22] = system: Mus musculus; experiment: Time to first twitch in intravenous pentylenetetrazole test in mice at 500 mg/kg for 24 hr time of test; type: functional
Summary of the method: (§4)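 Carworth Farm no. 1 mice (av wt 20 g) given the compound ip; at the designated time afterwards, 0.5% pentylenetetrazol in heparinized saline was infused into the tail vein at 0.34 mL/min. Time to first twitch (minimal excitation) was recorded for individual mice, observed up to 240 s.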

[23] = system: Mus musculus; experiment: Time to first twitch in intravenous pentylenetetrazole test in mice at 500 mg/kg for 48 hr time of test; type: functional; summary of the method: as §4
[24] = system: Mus musculus; experiment: Time to first twitch in intravenous pentylenetetrazole test in mice at 750 mg/kg for 24 hr time of test; type: functional; summary of the method: as §4
[25] = system: Mus musculus; experiment: Time to first twitch in intravenous pentylenetetrazole test in mice at 750 mg/kg for 48 hr time of test; type: functional; summary of the method: as §4
[26] = Compound was evaluated for the tissue levels after 1 hour of administration of 5 mg/kg through intravenous route, the given data is tissue/plasma ratios Muscle; type: ADME, organism-based; design: dose 5 mg/kg, route intravenous
Summary of the method: (§5)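 Anesthetized male Wistar rats received [14C] compound 5 mg/kg by slow jugular infusion in propylene glycol–0.1 N NaOH (1:1). Tissues were taken at 1 h, four per group, rinsed, blotted and weighed. Fat, muscle and red cells were combusted directly, other organs after EtOH homogenization. Tissue/plasma 14C ratios were computed.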

[27] = Compound was evaluated for the tissue levels after 1 hour of administration of 5 mg/kg through intravenous route, the given data is tissue/plasma ratios brain; type: ADME, organism-based; design: dose 5 mg/kg, route intravenous; summary of the method: as §5
[28] = Compound was evaluated for the tissue levels after 1 hour of administration of 5 mg/kg through intravenous route, the given data is tissue/plasma ratios gastrointestinal tract; type: ADME, organism-based; design: dose 5 mg/kg, route intravenous; summary of the method: as §5
[29] = Compound was evaluated for the tissue levels after 1 hour of administration of 5 mg/kg through intravenous route, the given data is tissue/plasma ratios kidneys; type: ADME, organism-based, Kidney; design: dose 5 mg/kg, route intravenous; summary of the method: as §5
[30] = Compound was evaluated for the tissue levels after 1 hour of administration of 5 mg/kg through intravenous route, the given data is tissue/plasma ratios liver; type: ADME, organism-based; design: dose 5 mg/kg, route intravenous; summary of the method: as §5

For `O=C1NC(=O)C(c2ccc(C(F)(F)F)cc2)(c2ccc(C(F)(F)F)cc2)N1`, the dose excreted at 168 h [1] was 0.3%, the dose excreted at 432 h [2] was 0.25% and the dose excreted at 4 h [3] was 0.5%. It also gave an Excretion rate [4] of 0.15, a Vd [5] of 0.42 L/kg and a concentration at 24 h [6] of 3.5 µg/mL. For the same compound, the concentration at 18 h [7] was 27 µg/mL, the half-life [8] was 71.7 h and the LD50 at 7 days [9] was 100 mg/kg. The LD50 at 7 days [10] was 40 mg/kg, the Time [11] was 27.5 s and the Time [12] was 25.5 s. It also gave a Time [13] of 28.6 s, a Time [14] of 26.7 s and a Time [15] of 24.1 s. For the same compound, the Time [16] was 23.4 s, the Time [17] was 29.6 s and the Time [18] was 24.5 s. For the same compound, the Time [19] was 23.6 s, the Time [20] was 34.5 s and the Time [21] was 22 s. It also gave a Time [22] of 27.3 s, a Time [23] of 28.7 s and a Time [24] of 26.6 s. The Time [25] was 71 s, the Kp at 1 h [26] was 0.41 and the Kp at 1 h [27] was 0.14. It also gave a Kp at 1 h [28] of 0.48, a Kp at 1 h [29] of 0.61 and a Kp at 1 h [30] of 0.96.
